High-throughput results from PubChem BioAssay.
ABCG2 block = ABCG2 efflux pump inhibitors, primary screen, multiplex with ABCB1, IgMXP3 cells, flow cytometry; JC-1 efflux; inhibition, % at 6.6 µM; actives 0.1% (n = 190,000);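 active = inhibition above 80%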
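Times: 10 min at 25 °C | Test system: Two drug-resistant human cell lines, ABCG2 and ABCB1 | Quantity: 3 million cells/mL final, two lines in 1:1 ratio | Signal: Flow cytometry, 530 nm JC-1 signal | Dosing: Compound at 6.6 µM | Controls: Nicardipine and DMSO wells | Reagent: JC-1 as fluorescent efflux pump substrate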
GSH bead fluor = compound fluorescence on glutathione beads, profiling panel, artefact control, biophysical, 488/530 nm, flow cytometry | GSH beads flow cytometry, compound fluorescence 488/530 nm; stronger effect = higher value | fluorescence (KMESF) at 10 µM | actives 0.25% (n = 190,000) | AID 1776, 2009; in the data active = fluorescence above about 89;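 note: glutathione beads carrying GST-tagged Bcl family fusion proteins plus one bare bead set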
Avidin fluor = green autofluorescence of compounds with avidin beads – biophysical, 488/530 nm, flow cytometry, artefact control, profiling panel; compound fluorescence 488/530 nm; stronger effect = higher value; fluorescence (KMESF) at 10 µM; actives 0.38% (n = 220,000); AID 1775, 2009; in the data active = fluorescence above about 47
ABCB1 inh = ABCB1 efflux pump inhibitors, primary screen, cell-based, multiplex, flow cytometry, ABCG2 counter-screen | ATP-dependent translocase ABCB1 (Homo sapiens), P08183 | CCRF-Adr cells, JC-1 efflux | inhibition, % at 6.6 µM | actives 0.067% (n = 190,000); in the data active = inhibition above about 40%;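 note: higher value means more JC-1 retained so stronger ABCB1 efflux block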
DTT redox prof = compounds producing H2O2 with reducing agent – biochemical, NIH compound library profiling, artefact control for MLSCN library redox annotation, primary screen. DTT-dependent redox cycling H2O2, phenol red/HRP absorbance; 100% = 100 µM peroxide control, 0% = buffer. activation, % at 10 µM. actives 0.03% (n = 200,000);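 active = activation of at least 50% relative to the plate's high and low controls in the primary single-dose screen; inactive = activation below 50%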;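 note: compound incubated with DTT at 0.8 mM final as the reducing agent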
ABCB1 single pt = ABCB1 efflux pump inhibitors, confirmation, cell-based, single point, ABCG2 counter-screen. shares compounds with ABCG2 block. CCRF-Adr cells, JC-1 efflux, flow cytometry. inhibition, % at 6.6 µM. actives 7% (n = 270);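 active = inhibition of pump activity above 50%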
ABCG2 single pt = ABCG2 efflux pump inhibitors, confirmation, single point, IgMXP3 cells, ABCB1 counter-screen paired; actives 6% (n = 270); JC-1 efflux, flow cytometry; shares compounds with ABCG2 block; inhibition, % at 6.6 µM;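 active = inhibition above 50%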
IgMXP3 fluor = compound autofluorescence in ABCG2-expressing IgMXP3 cells, confirmation, artefact control for ABC transporter inhibitor project, cell-based, 488/530 nm, flow cytometry; shares compounds with ABCG2 block; compound autofluorescence 488/530 nm; stronger effect = higher value; fluorescence at 6.6 µM; actives 30% (n = 270);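 active = fluorescence in ABCG2-expressing cells above the plate's control-well mean plus 3 SD, cut at about 15 in these data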
CCRF-Adr fluor = compound autofluorescence in ABCB1-expressing CCRF-Adr cells, confirmation, artefact control for ABC transporter inhibitor project, cell-based, 488/530 nm, flow cytometry | actives 30% (n = 270) | AID 1483, 2009 | shares compounds with ABCG2 block | fluorescence at 6.6 µM | compound autofluorescence 488/530 nm; stronger effect = higher value;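 active = fluorescence beyond the plate control mean plus 3 SD, with a fluorescence-to-maximum score over 2, cut at about 25 in these data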
Hits are given with their value; . = inactive; / = no result shown; + = active, no number. Sampled rows, rich in hits. Any-hit rate of the full collection: about 0.72%.

SMILES | ABCG2 block | GSH bead fluor | Avidin fluor | ABCB1 inh | DTT redox prof | ABCB1 single pt | ABCG2 single pt | IgMXP3 fluor | CCRF-Adr fluor
Cc1ccccc1CN1CCc2c(OCC(=O)N3CCCc4ccccc43)cccc2C1=O | . | . | . | 47 | . | . | . | 22 | .
COc1ccc(CCN(C)Cc2ccc(OCc3ccccc3)c(OC)c2)cc1OC | . | . | . | . | . | / | / | / | /
COc1ccc(C(=O)Cn2nnc(-c3ccccc3NC(=O)C3CC3)n2)cc1 | 82.3 | . | . | . | . | . | . | 70 | .
Cn1c(C(=O)NCc2cccnc2)cc2sccc21 | . | . | . | . | . | / | / | / | /
Cc1cc(-c2ccccc2)nc(Cl)c1C#N | . | . | . | . | . | / | / | / | /
CCC(=O)Nc1nnc(Cc2ccccc2)s1 | . | . | . | . | . | / | / | / | /
O=c1c(/C=C(\O)c2ccccc2)nc2ccccc2n1-c1ccccc1 | . | . | . | 45 | . | . | . | . | 77
C=CCN1C(=O)/C(=C\C=C2\N(C)c3ccccc3C2(C)C)SC1=S | 189.2 | . | . | 61.0 | . | . | . | 145 | 186
O=c1/c(=C\c2cccnc2)sc2nc3ccccc3n12 | 80.9 | . | . | . | . | . | . | . | .
O=C(CNC(=O)c1ccccc1)Nc1cccc(C(F)(F)F)c1 | + | 211 | 560 | / | . | . | . | 73 | 33
COc1ccc(/C=N/NC(=O)c2cccnc2)cc1CN1CCN(c2ccc(F)cc2)CC1 | . | . | . | 44.8 | . | . | . | . | .
Cc1cc(N2CCCCC2)nc(NCc2ccccc2)n1 | . | . | . | . | . | / | / | / | /
CCOC(=O)CC(=O)CSc1ncnc2c1nnn2-c1ccc(OC)cc1 | . | . | . | . | . | / | / | / | /
O=S(=O)(NCc1ccccc1)c1ccc(Cl)cc1 | . | . | . | . | . | / | / | / | /
Cc1ccc(-c2cc(C(=O)Nc3cc(C)on3)c3ccccc3n2)cc1 | . | . | . | . | . | / | / | / | /
COc1cccc(CNC(=O)C(=O)NCC(c2ccco2)N2CCOCC2)c1 (stereo not given) | . | . | . | 65 | . | . | . | . | .
Cc1ccc(C(=O)NCC(=O)Nc2cccc(C(F)(F)F)c2)cc1 | . | . | . | . | . | / | / | / | /
COC(=O)C(CCSC)NC(=O)c1cc2c(n(-c3ccccc3)c1=O)CC(C)(C)CC2=O (stereo not given) | . | . | . | . | . | / | / | / | /
CC(=O)c1cccc(CN2CCCC(CCC(=O)NCc3ccccc3F)C2)c1 (stereo not given) | . | . | . | . | . | / | / | / | /
O=C(Nc1ccccc1)Nc1nc(-c2ccc(F)cc2)cs1 | 81 | . | . | . | . | . | . | . | .
CCOC(=O)/C(C#N)=C\c1cc(C)n(-c2ccccc2)c1C | 80.8 | . | . | . | . | . | . | . | .
COc1ccc(CN2C(=O)c3ccccc3C2=O)cc1C(=O)OC(C)C(=O)NC(N)=O (stereo not given) | . | . | . | . | . | / | / | / | /
O=C(O)C1CCCCC1C(=O)NCCc1cccc(Cl)c1 (stereo not given) | . | . | . | . | . | / | / | / | /
Cc1ccn(-c2cc(O)c(-n3ccc(C)n3)cc2O)n1 | . | . | . | . | . | / | / | / | /
CCN(CC)c1ccc(NC(=O)COc2ccc(C#N)cc2)cc1S(=O)(=O)Nc1ccc(OC)cc1 | . | . | . | . | . | / | / | / | /
O=C1c2cccc(OCC(=O)N3CCCc4ccccc43)c2CCN1Cc1cccnc1 | . | . | . | . | . | / | / | / | /
CC(O)CNc1nc2c(c(=O)n(C)c(=O)n2C)n1Cc1cccc(Br)c1 (stereo not given) | 91 | . | . | . | . | . | . | . | 114
CCOC(=O)c1sc2cc([N+](=O)[O-])cc(SCC(C)C)c2c1N | . | . | . | . | . | . | . | 82 | 129
